Experimental data as given in ChEMBL document CHEMBL1127799, “Derivatives of a novel cyclopeptolide. 1. Synthesis, antifungal activity, and structure-activity relationships” (1994).
Values after ≈ are worked out from the molar mass of the structure shown.

Experiments:
Type in all cases: functional
Candida albicans [1] = test: Tested for minimum subinhibitory concentration against Candida albicans 4 (Candida albicans) at pH 4.5.
How it was run: (§1)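 Malt extract broth microdilution at initial pH 4.5, 1×10^3 CFU/0.2 mL well, final compound 0.05–100 μg/mL diluted from DMSO/Tween 80 stocks. Incubation was 48 h at 30 °C with macroscopic reading. MSIC was the lowest concentration causing visible growth inhibition in at least two of three triplicates.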

Candida albicans [2] = test: Tested for minimum subinhibitory concentration against Candida albicans 3 (Candida albicans) at pH 6.5.
How it was run: (§2)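 Malt extract broth microdilution, initial pH 6.5, inoculum 1×10^3 CFU per 0.2 mL well. Compound diluted from 0.08% stock (5% DMSO/0.2% Tween 80) to final 0.05–100 μg/mL. Macroscopic reading after 48 h, 30 °C. MSIC = lowest concentration giving visible growth inhibition in at least two of three triplicates. Vehicle-only negative controls.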

Mus musculus [3] = test: Tested for efficacy of compound in experimental systemic candidosis (mouse) after intraperitoneal treatment at dosage of 8 *100 mg kg e-1
How it was run: (§3)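 Mice (female NMRI, 18–20 g; 10 per group) infected by tail-vein injection of 10⁶ CFU C. albicans no. 124. Compound was given intraperitoneally twice daily on 4 consecutive days, starting 2 h before inoculation. Efficacy was scored as survival rate up to day 9 after infection.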

Pichia kudriavzevii [4] = test: Tested for minimum inhibitory concentration against Candida krusei 132 (C.k) at pH of 6.5.
How it was run: (§4)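 Broth microdilution in malt extract broth, initial pH 4.5 or 6.5, with 1×10^3 CFU per 0.2 mL well of thawed stored cultures. Compound stocks were made in 5% DMSO/0.2% Tween 80 and diluted to final 0.05–100 μg/mL. Plates were incubated 48 h at 30 °C and read macroscopically. MIC was the lowest concentration with no detectable growth. Vehicle-only wells served as controls.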

Rattus norvegicus [5] = test: Tested for efficacy of compound in experimental vaginal candidosis (rat) after intraperitoneal treatment at dosage of 2x 50 mg kg e-1
How it was run: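 Female Wistar rats (~150 g; 10 per group) were hormonally conditioned and infected intravaginally with 3.5×10^4 CFU C. albicans no. 124 in 50 μL broth. Intraperitoneal dosing was given twice, 2 h before and 18 h after infection. Swabs taken one day after the last dose were plated on streptomycin Sabouraud agar (48 h, 37 °C). Cure meant failed reisolation.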

Candida albicans [6] = test: Tested for minimum subinhibitory concentration against Candida albicans 90 (Candida albicans) at pH 4.5.; how it was run: as §1
Rattus norvegicus [7] = species: Rattus norvegicus; test: Tested for efficacy of compound in experimental vaginal candidosis (rat) after oral treatment at dosage of 2x 300 mg kg e-1
How it was run: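 Hormonally conditioned female Wistar rats (~150 g), 10 per group, given intravaginal C. albicans no. 124, 3.5×10^4 CFU in 50 μL Sabouraud's glucose broth. Oral dosing twice, 2 h before and 18 h after infection. Vaginal swabs plated on Sabouraud's glucose agar with streptomycin (0.1 mg/mL), 48 h at 37 °C. Cured when C. albicans not reisolated.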

[8] = test system: Meyerozyma guilliermondii; test: Tested for minimum inhibitory concentration against Candida guilliermondii 80 (C.g) at pH 6.5.
How it was run: (§5)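 Broth microdilution in malt extract broth, initial pH 6.5, 1×10^3 CFU per 0.2 mL well, from liquid-nitrogen-stored Sabouraud cultures. Compound from 0.08% stock in 5% DMSO/0.2% Tween 80, final 0.05–100 μg/mL. Visual reading after 48 h at 30 °C. MIC = lowest concentration with no detectable growth. Vehicle-only negative controls.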

Candida albicans [9] = test: Tested for minimum subinhibitory concentration against Candida albicans 4 (Candida albicans) at pH 6.5.; how it was run: as §2
Candida albicans [10] = test: Tested for minimum subinhibitory concentration against Candida albicans 26 (Candida albicans) at pH 6.5.; how it was run: as §2
Pichia kudriavzevii [11] = test: Tested for minimum inhibitory concentration against Candida krusei 132 (C.k) at pH 4.5.; how it was run: as §4
Candida tropicalis = test: Tested for minimum inhibitory concentration against Candida tropicalis 43 (C.t) at pH 6.5.; how it was run: as §5
Candida albicans [12] = test: Tested for minimum subinhibitory concentration against Candida albicans 88 (Candida albicans) at pH 4.5.; how it was run: as §1
Mus musculus [13] = species: Mus musculus; test: Tested for efficacy of compound in experimental vaginal candidosis (mouse) after oral treatment at dosage of 4 x150 mg kg e-1
How it was run: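 Vaginal candidiasis in hormonally conditioned female NMRI mice (18–20 g), 10 per group, inoculated intravaginally with 50 μL Sabouraud's glucose broth containing 3.5×10^4 CFU C. albicans no. 124. Dosed four times per gavage, 2 h before and 2, 18 and 24 h after infection. Vaginal swabs plated on Sabouraud's glucose agar with streptomycin (0.1 mg/mL), 48 h at 37 °C. Cure = failed reisolation.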

Mus musculus [14] = test: Tested for efficacy of compound in experimental systemic candidosis (mouse) after intraperitoneal treatment at dosage of 8 *50 mg kg e-1; how it was run: as §3
Rattus norvegicus [15] = species: Rattus norvegicus; test: Tested for efficacy of compound in experimental vaginal candidosis (rat) after tropical treatment at dosage of 9x 1% drug concentration
How it was run: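 Hormonally conditioned female Wistar rats (~150 g; 10 per group) were infected intravaginally with 3.5×10^4 CFU C. albicans no. 124. Intravaginal gel (0.2 mL) started 2 h post-inoculation and was applied twice daily for 4 days, giving nine applications. Vaginal swabs taken one day after the last treatment were cultured on streptomycin Sabouraud agar at 37 °C for 48 h. Cure meant no reisolation.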

Candida albicans [16] = test: Tested for minimum inhibitory concentration against Candida albicans 3 (Candida albicans) at pH 6.5.; how it was run: as §5
Candida albicans [17] = test: Tested for minimum inhibitory concentration against Candida albicans 9 (Candida albicans) at pH 6.5.; how it was run: as §5
Pichia kudriavzevii [18] = test: Tested for minimum subinhibitory concentration against Candida krusei 132 (C.k) at pH 4.5.; how it was run: as §1
Candida albicans [19] = test: Tested for minimum subinhibitory concentration against Candida albicans 124 (Candida albicans) at pH 4.5.; how it was run: as §1
Candida albicans [20] = test: Tested for minimum inhibitory concentration against Candida albicans 26 (Candida albicans) at pH 4.5.; how it was run: as §4
Mus musculus [21] = test: Tested for efficacy of compound in experimental systemic candidosis (mouse) after intraperitoneal treatment at dosage of 8 *25 mg kg e-1; how it was run: as §3
Candida albicans [22] = test: Tested for minimum inhibitory concentration against Candida albicans 124 (Candida albicans) at pH 6.5.; how it was run: as §5
Candida albicans [23] = test: Tested for minimum inhibitory concentration against Candida albicans 90 (Candida albicans) at pH 6.5.; how it was run: as §5
Candida albicans [24] = test: Tested for minimum subinhibitory concentration against Candida albicans 26 (Candida albicans) at pH 4.5.; how it was run: as §1
Candida albicans [25] = test: Tested for minimum inhibitory concentration against Candida albicans 4 (Candida albicans) at pH 6.5.; how it was run: as §5
Pichia kudriavzevii [26] = test: Tested for minimum inhibitory concentration against Candida krusei 132 (C.k) at pH of 4.5.; how it was run: as §4
Candida albicans [27] = test: Tested for minimum subinhibitory concentration against Candida albicans 3 (Candida albicans) at pH 4.5.; how it was run: as §1

MIC (Pichia kudriavzevii [4]): > 100 µg/mL
MIC [8]: > 100 µg/mL
MIC (Pichia kudriavzevii [11]): > 100 µg/mL
MIC (Candida tropicalis): 100 µg/mL (≈ 88.8 µM)
MIC (Candida albicans [16]): > 100 µg/mL
MIC (Candida albicans [17]): > 100 µg/mL
MIC (Candida albicans [20]): 6.25 µg/mL (≈ 5.55 µM)
MIC (Candida albicans [22]): 50 µg/mL (≈ 44.4 µM)
MIC (Candida albicans [23]): 100 µg/mL (≈ 88.8 µM)
MIC (Candida albicans [25]): 100 µg/mL (≈ 88.8 µM)
MIC (Pichia kudriavzevii [26]): > 100 µg/mL
SMILES: CC[C@@H](C)[C@H]1C(=O)NCC(=O)N(C)[C@@H](C(C)C)C(=O)N[C@@H](Cc2ccc(OC)cc2)C(=O)O[C@H](C)C(=O)N2CCCC[C@H]2C(=O)N(C)[C@@H](C(C)C)C(=O)N[C@@H](C(C)C)C(=O)N(C)[C@@H](CC(=O)O)C(=O)N(C)[C@@H]([C@@H](C)CC)C(=O)N1C
MSIC (Candida albicans [1]): 0.78 µg/mL
MSIC (Candida albicans [2]): 6.25 µg/mL
Efficacy (Mus musculus [3]): 100%
Efficacy (Rattus norvegicus [5]): 0%
MSIC (Candida albicans [6]): 0.78 µg/mL
Efficacy (Rattus norvegicus [7]): 56%
MSIC (Candida albicans [9]): 12.5 µg/mL
MSIC (Candida albicans [10]): 6.25 µg/mL
MSIC (Candida albicans [12]): 0.78 µg/mL
Efficacy (Mus musculus [13]): 31%
Efficacy (Mus musculus [14]): 20%
Efficacy (Rattus norvegicus [15]): 100%
MSIC (Pichia kudriavzevii [18]): 1.56 µg/mL
MSIC (Candida albicans [19]): 0.4 µg/mL
Efficacy (Mus musculus [21]): 20%
MSIC (Candida albicans [24]): 0.78 µg/mL
MSIC (Candida albicans [27]): 0.78 µg/mL
